Data on 1 molecule can be found in ChEMBL document CHEMBL4725347, “Discovery of a Monoiodo Aza-BODIPY Near-Infrared Photosensitizer: in vitro and in vivo Evaluation for Photodynamic Therapy” (J Med Chem, 2020).

The test system of data set [1] is HeLa. Put plainly: Phototoxicity against human HeLa cells assessed as reduction in cell viability preincubated for 3 hrs followed by 54 J/cm2 light irradiation and measured after 24 hrs by MTT assay. Format: functional, cell-based. The settings on record: light or radiation study. A digest of the protocol:
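PS formulated in PBS containing Cremophor EL/1,2-propanediol (10:3, v:v) after THF removal, filtered, with concentration confirmed by UV-Vis. Cells were grown in DMEM with 10% FBS and seeded at 3×10^3 per well overnight. They were incubated with PS for 3 h, irradiated at λ > 590 nm, kept 24 h at 37 °C, then given MTT (0.5 mg/mL, 4 h) with DMSO solubilization and A490 read-out.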
For orientation: Formazan colour is commonly taken as a measure of viable cells.

Data set [2] is described as follows: Absorption property of the compound in chloroform assessed as absorption coefficient by UV-visible spectrophotometric method. In kind it is physicochemical. An outline of the steps:
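Electronic absorption spectra recorded by UV-visible spectrophotometry at room temperature. Solvents were chloroform, isopropanol, acetonitrile, DMF, and PBS buffer containing 1% Cremophor EL/1,2-propanediol (10:3, v:v). Chloroform data were referenced to the non-halogenated parent dye.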

Data set [3] concerns HeLa. Put plainly: Induction of apoptosis in human HeLa cells assessed as late apoptotic cells at 200 nM preincubated for 3 hrs followed by 27 J/cm2 light irradiation and measured after 24 hrs by Annexin-V-FITC/propidium iodide staining based flow cytometry (reference value: 5.92%). Format: functional. An outline of the steps:
(§1)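 HeLa cells in six-well plates were exposed to compound for 3 h, irradiated (λ > 590 nm), and incubated 24 h at 37 °C. Cells were then harvested, washed with PBS, and stained with annexin V-FITC/PI for 20 min at room temperature before immediate flow cytometry. Untreated, unirradiated cells served as control.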
Background: In flow cytometry, cells or beads pass a laser one at a time.

Data set [4] is described as follows: Photostability of the compound in acetonitrile assessed as compound degradation irradiated with 90 mW/cm2 light. Format: physicochemical.
For data set [5], the system named is HeLa. The experiment in a line: Induction of reactive oxygen species generation in human HeLa cells at 0.004 to 2.5 uM incubated for 3 hrs prior to H2DCFDA addition for 20 mins followed by 54 J/cm2 light irradiation by microplate reader analysis. Format: functional, cell-based. The settings on record: dose microM 0.004-2.5, time 3.0 hrs. An outline of the steps:
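HeLa cells were exposed to 0.004, 0.02, 0.10, 0.5 or 2.5 μM for 3 h, washed, and loaded with H2DCFDA 10 μM in PBS for 20 min at 37 °C. After washing, cells in PBS were irradiated with 54 J/cm² (λ > 590 nm) or kept dark. Fluorescence was read by confocal microscopy and by plate reader (ex 485/em 538 nm).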

In data set [6] the test system is HeLa. The experiment in a line: Induction of apoptosis in human HeLa cells assessed as viable cells at 40 nM preincubated for 3 hrs followed by 54 J/cm2 light irradiation and measured after 24 hrs by Annexin-V-FITC/propidium iodide staining based flow cytometry (reference value: 90.74%). The settings on record: light or radiation study, read-out: Activity. Format: functional. A digest of the protocol:
as §1

Data set [7] is described as follows: Dark toxicity in human HeLa cells assessed as reduction in cell viability after 3 hrs by MTT assay. In kind it is cell-based. An outline of the steps:
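Compound was formulated with Cremophor EL/1,2-propanediol in PBS, filtered, and its concentration confirmed by UV-Vis. HeLa cells in DMEM with 10% FBS at 37 °C, 5% CO2 were seeded at 3×10^3 cells/well and adhered overnight. Cells were exposed to graded concentrations for 3 h without light, incubated 24 h, then MTT 0.5 mg/mL for 4 h; formazan dissolved in DMSO, A490 read.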

The term pIC50 denotes −log10 of the IC50, conventionally taken in molar units. In general, IC50 refers to the concentration needed to halve the response being measured.

pIC50: −log10 of the molar value. Active and inactive are the calls of the source. No cut-off for these calls is given here.

Turning to `COc1ccc(C2=[N+]3C(=Nc4c(-c5ccccc5)cc(-c5ccc(OC)cc5)n4[B-]3(F)F)C(c3ccccc3)=C2I)cc1`, the pIC50 in the data set with HeLa [1] was 7.12. The Activity in data set [2] is 97000 M⁻¹ cm⁻¹; in the data set with HeLa [3], 14.98%. Besides, the Stabilty entry in data set [4] is on record as “Stable”. The result in the data set with HeLa [5] was Active. For the same molecule, the viability at 0.04 µM with HeLa [6] was found to be 77.3%. Besides, in data set [7], the IC50 at 3 h is over 50 µM.
